The results in this text go back to ChEMBL document CHEMBL3244193, “Design of species- or isozyme-specific enzyme inhibitors. 3. Species and isozymic differences between mammalian and bacterial adenylate kinases in substituent tolerance in an enzyme-substrate complex” (J Med Chem, 1979).

In series [1] the test system is Escherichia coli. Description: Activity of Escherichia coli adenylate kinase by Lineweaver-Burk plot analysis relative to ATP. In a few lines: (§1)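 Substrate kinetics in a pyruvate kinase/lactate dehydrogenase-coupled assay: 0.1 M Tris-HCl pH 7.6, 2 mM MgSO4, 0.12 M KCl, 0.3 mM PEP, 0.38 mM NADH, 0.25 mM AMP. A340 change over 5 min at 23 °C. Derivatives screened first at ca. 0.8 mM. Five or more substrate levels; KM and Vmax (relative to ATP) taken from linear Lineweaver-Burk plots.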

Series [2] deals with Escherichia coli. Nature of the series: Activity of Escherichia coli adenylate kinase by Lineweaver-Burk plot analysis. In a few lines: as §1
Series [3] deals with O=C(CI)NCCCCCNc1ncnc2c1ncn2[C@@H]1O[C@H](COP(=O)(O)OP(=O)(O)OP(=O)(O)O)[C@@H](O)[C@H]1O. Description: (§2) Activity of Sprague-Dawley rat liver adenylate kinase 2 by Lineweaver-Burk plot analysis relative to ATP. In a few lines:
as §1

The subject of series [4] is CSc1nc2c(N)ncnc2n1[C@@H]1O[C@H](COP(=O)(O)OP(=O)(O)OP(=O)(O)O)[C@@H](O)[C@H]1O. The description is as §2. In a few lines:
as §1

In series [5] the test system is CCCSc1nc2c(N)ncnc2n1[C@@H]1O[C@H](COP(=O)(O)OP(=O)(O)OP(=O)(O)O)[C@@H](O)[C@H]1O. Described as §2. The procedure, abridged:
as §1

In series [6] the test system is Nc1ncnc2c1ncn2[C@@H]1O[C@H](COP(=O)(O)OP(=O)(O)OP(=O)(O)O)[C@@H](O)[C@H]1O. The series is described as §2. In a few lines:
as §1

The subject of series [7] is O=C(CI)NCCCCCNc1ncnc2c1ncn2[C@@H]1O[C@H](COP(=O)(O)OP(=O)(O)OP(=O)(O)O)[C@@H](O)[C@H]1O. Nature of the series: (§3) Activity of Sprague-Dawley rat liver adenylate kinase 2 by Lineweaver-Burk plot analysis. The procedure, abridged: as §1
Series [8] has as its system CSc1nc2c(N)ncnc2n1[C@@H]1O[C@H](COP(=O)(O)OP(=O)(O)OP(=O)(O)O)[C@@H](O)[C@H]1O. The series is described as §3. In a few lines: as §1
The subject of series [9] is CCCSc1nc2c(N)ncnc2n1[C@@H]1O[C@H](COP(=O)(O)OP(=O)(O)OP(=O)(O)O)[C@@H](O)[C@H]1O. The series is described as §3. In a few lines:
as §1

Series [10] relates to Nc1ncnc2c1ncn2[C@@H]1O[C@H](COP(=O)(O)OP(=O)(O)OP(=O)(O)O)[C@@H](O)[C@H]1O. The description is as §3. In a few lines:
as §1

In the case of `Nc1ncnc2c1ncn2[C@@H]1O[C@H](COP(=O)(O)OP(=O)(O)OP(=O)(O)O)[C@@H](O)[C@H]1O`, the Vmax in series [1] was 0.06%.

The term Km denotes the concentration of substrate that gives half-maximal velocity. On to `O=C(CI)NCCCCNc1ncnc2c1ncn2[C@@H]1O[C@H](COP(=O)(O)OP(=O)(O)OP(=O)(O)O)[C@@H](O)[C@H]1O`, for which, in series [2], the Vmax is 0.12%. Besides, the Km in series [1] was 2500 µM.

“Adenylate kinase 2, mitochondrial (Rattus norvegicus) (from UniProt P29410)”: the Vmax in series [3] stood at 21%; in [4] it was 5%; in series [5], 15.7%; in series [6] it was 100%. Besides, the Michaelis constant (Km) in series [7] worked out at 1000 µM; in series [8], 180 µM; in [9], 60 µM; in series [10], 90 µM.
